Experimental data from ChEMBL document CHEMBL1122702, “Radiohalogen-labeled imaging agents. 3. Compounds for measurement of brain blood flow by emission tomography” (J Med Chem, 1984).

Key:
Type in all cases: ADME, organism-based
Rattus norvegicus [1] = organism: Rattus norvegicus; experiment: The distribution of the 131 I-labeled compound at 30 min was evaluated in rat brain as Percent of injected dose per gram in the organ; settings: in vivo, 0.5 h
Procedure, shortened: (§1)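 Male Sprague-Dawley rats (200–300 g, free access to food and water), lightly ether-anesthetized and restrained, received a 0.2 mL saline tail-vein bolus of 10–20 μCi 131I-labeled compound. They were decapitated at the stated time, and organs were excised, weighed and gamma-counted. Percent injected dose was determined against a calibrated external standard made by serial dilution of the injectate. n = 1–4 rats.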

Rattus norvegicus [2] = organism: Rattus norvegicus; experiment: The distribution of the 131 I-labeled compound at 30 min was evaluated in rat heart as Percent of injected dose in the total organ; settings: in vivo, 0.5 h; procedure, shortened: as §1
Rattus norvegicus [3] = organism: Rattus norvegicus; experiment: The distribution of the 131 I-labeled compound at 30 min was evaluated in rat heart as Percent of injected dose per gram in the organ; settings: in vivo, 0.5 h; procedure, shortened: as §1
Rattus norvegicus [4] = organism: Rattus norvegicus; experiment: The distribution of the 131 I-labeled compound at 30 min was evaluated in rat kidney as Percent of injected dose in the total organ; settings: in vivo, 0.5 h; procedure, shortened: as §1
Rattus norvegicus [5] = organism: Rattus norvegicus; experiment: The distribution of the 131 I-labeled compound at 30 min was evaluated in rat kidney as Percent of injected dose per gram in the organ; settings: in vivo, 0.5 h; procedure, shortened: as §1
Rattus norvegicus [6] = organism: Rattus norvegicus; experiment: The distribution of the 131 I-labeled compound at 30 min was evaluated in rat liver as Percent of injected dose in the total organ; settings: in vivo, 0.5 h; procedure, shortened: as §1
Rattus norvegicus [7] = organism: Rattus norvegicus; experiment: The distribution of the 131 I-labeled compound at 30 min was evaluated in rat liver as Percent of injected dose per gram in the organ; settings: in vivo, 0.5 h; procedure, shortened: as §1
Rattus norvegicus [8] = organism: Rattus norvegicus; experiment: The distribution of the 131 I-labeled compound at 30 min was evaluated in rat lung as Percent of injected dose per gram in the organ; settings: in vivo, 0.5 h; procedure, shortened: as §1
Rattus norvegicus [9] = organism: Rattus norvegicus; experiment: The distribution of the 131 I-labeled compound at 5 min was evaluated in rat brain as Percent of injected dose in the total organ; settings: in vivo; procedure, shortened: as §1
Rattus norvegicus [10] = organism: Rattus norvegicus; experiment: The distribution of the 131 I-labeled compound at 5 min was evaluated in rat brain as Percent of injected dose per gram in the organ; settings: in vivo; procedure, shortened: as §1
Rattus norvegicus [11] = organism: Rattus norvegicus; experiment: The distribution of the 131 I-labeled compound at 5 min was evaluated in rat heart as Percent of injected dose in the total organ; settings: in vivo; procedure, shortened: as §1
Rattus norvegicus [12] = organism: Rattus norvegicus; experiment: The distribution of the 131 I-labeled compound at 5 min was evaluated in rat heart as Percent of injected dose per gram in the organ; settings: in vivo; procedure, shortened: as §1
Rattus norvegicus [13] = organism: Rattus norvegicus; experiment: The distribution of the 131 I-labeled compound at 5 min was evaluated in rat kidney as Percent of injected dose in the total organ; settings: in vivo; procedure, shortened: as §1
Rattus norvegicus [14] = organism: Rattus norvegicus; experiment: The distribution of the 131 I-labeled compound at 5 min was evaluated in rat kidney as Percent of injected dose per gram in the organ; settings: in vivo; procedure, shortened: as §1
Rattus norvegicus [15] = organism: Rattus norvegicus; experiment: The distribution of the 131 I-labeled compound at 5 min was evaluated in rat liver as Percent of injected dose in the total organ; settings: in vivo; procedure, shortened: as §1
Rattus norvegicus [16] = organism: Rattus norvegicus; experiment: The distribution of the 131 I-labeled compound at 5 min was evaluated in rat liver as Percent of injected dose per gram in the organ; settings: in vivo; procedure, shortened: as §1
Rattus norvegicus [17] = organism: Rattus norvegicus; experiment: The distribution of the 131 I-labeled compound at 5 min was evaluated in rat lung as Percent of injected dose per gram in the organ; settings: in vivo; procedure, shortened: as §1
Rattus norvegicus [18] = organism: Rattus norvegicus; experiment: The distribution of the 131 I-labeled compound at 30 min was evaluated in rat blood as Percent of injected dose per gram in the organ; settings: in vivo, 0.5 h; procedure, shortened: as §1
Rattus norvegicus [19] = organism: Rattus norvegicus; experiment: Ratio of distribution of the [131I]-labeled compound at 30 min in rat brain over uptake in blood; settings: 0.5 h
Procedure, shortened: (§2)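 Male Sprague-Dawley rats (200–300 g, fed ad libitum), ether-anesthetized, got a tail-vein bolus of 0.2 mL saline containing 10–20 μCi 131I compound and were decapitated at the stated time. Organs were weighed and gamma-counted against a serially diluted external standard. Organ/blood ratio was calculated from % dose per gram of organ. Animal numbers per time point were 1–4.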

Rattus norvegicus [20] = organism: Rattus norvegicus; experiment: Ratio of distribution of the [131I]-labeled compound at 30 min in rat heart over uptake in blood; settings: other tissue, 0.5 h; procedure, shortened: as §2
Rattus norvegicus [21] = organism: Rattus norvegicus; experiment: Ratio of distribution of the [131I]-labeled compound at 30 min in rat liver over uptake in blood; settings: other tissue, 0.5 h; procedure, shortened: as §2
Rattus norvegicus [22] = organism: Rattus norvegicus; experiment: Ratio of distribution of the [131I]-labeled compound at 30 min in rat lung over uptake in blood; settings: other tissue, 0.5 h; procedure, shortened: as §2
Rattus norvegicus [23] = organism: Rattus norvegicus; experiment: Ratio of distribution of the [131I]-labeled compound at 5 min in rat brain over uptake in blood; procedure, shortened: as §2
Rattus norvegicus [24] = organism: Rattus norvegicus; experiment: Ratio of distribution of the [131I]-labeled compound at 5 min in rat heart over uptake in blood; settings: other tissue; procedure, shortened: as §2
Rattus norvegicus [25] = organism: Rattus norvegicus; experiment: Ratio of distribution of the [131I]-labeled compound at 5 min in rat liver over uptake in blood; settings: other tissue; procedure, shortened: as §2
Rattus norvegicus [26] = organism: Rattus norvegicus; experiment: Ratio of distribution of the [131I]-labeled compound at 5 min in rat lung over uptake in blood; settings: other tissue; procedure, shortened: as §2
Rattus norvegicus [27] = organism: Rattus norvegicus; experiment: The distribution of the 131 I-labeled compound at 5 min was evaluated in rat blood as Percent of injected dose per gram in the organ; settings: in vivo; procedure, shortened: as §1
Rattus norvegicus [28] = organism: Rattus norvegicus; experiment: The distribution of the 131 I-labeled compound at 30 min was evaluated in rat brain as Percent of injected dose in the total organ; settings: in vivo, 0.5 h; procedure, shortened: as §1
Rattus norvegicus [29] = organism: Rattus norvegicus; experiment: Ratio of distribution of the [131I]-labeled compound at 30 min in rat kidney over uptake in blood; settings: other tissue, 0.5 h; procedure, shortened: as §2
Rattus norvegicus [30] = organism: Rattus norvegicus; experiment: Ratio of distribution of the [131I]-labeled compound at 5 min in rat kidney over uptake in blood; settings: other tissue; procedure, shortened: as §2

| SMILES | Dose (Rattus norvegicus [1]) | Dose (Rattus norvegicus [2]) | Dose (Rattus norvegicus [3]) | Dose (Rattus norvegicus [6]) | Dose (Rattus norvegicus [7]) | Dose (Rattus norvegicus [8]) | Dose (Rattus norvegicus [9]) | Dose (Rattus norvegicus [10]) | Dose (Rattus norvegicus [11]) | Dose (Rattus norvegicus [12]) | Dose (Rattus norvegicus [15]) | Dose (Rattus norvegicus [16]) | Dose (Rattus norvegicus [17]) | Dose (Rattus norvegicus [18]) | Ratio (Rattus norvegicus [19]) | Ratio (Rattus norvegicus [20]) | Ratio (Rattus norvegicus [21]) | Ratio (Rattus norvegicus [22]) | Ratio (Rattus norvegicus [23]) | Ratio (Rattus norvegicus [24]) | other results |
| --- | --- | --- | --- | --- | --- | --- | --- | --- | --- | --- | --- | --- | --- | --- | --- | --- | --- | --- | --- | --- | --- |
| CCN(CC)C(C)Cc1cc(OC)c(I)cc1OC (centres undefined) | 0.13% | 0.2% | 0.14% | 4.3% | 0.32% | 1.2% | 0.78% | 0.39% | 0.4% | 0.35% | 6% | 0.46% | 2% | 0.06% | 4.3 | 2.3 | 8.1 | 20 | 5.6 | 5 | Dose (Rattus norvegicus [4]): 1.1%; Dose (Rattus norvegicus [5]): 0.39%; Dose (Rattus norvegicus [13]): 1.8%; Dose (Rattus norvegicus [14]): 0.69%; Ratio (Rattus norvegicus [25]): 5.5; Ratio (Rattus norvegicus [26]): 29; Dose (Rattus norvegicus [27]): 0.07%; Dose (Rattus norvegicus [28]): 0.26% |
| CNC(C)Cc1cc(OC)c(I)cc1OC (centres undefined) | 0.62% | 0.32% | 0.53% | 11% | 1.8% | 3.2% | 0.97% | 0.57% | 0.65% | 0.93% | 5.3% | 0.76% | 5.9% | 0.28% | 2.2 | 1.9 | 6.4 | 11.4 | 4.1 | 6.6 | Ratio (Rattus norvegicus [25]): 5.4; Ratio (Rattus norvegicus [26]): 42; Dose (Rattus norvegicus [27]): 0.14%; Dose (Rattus norvegicus [28]): 1% |
| COc1cc(CC(C)NC(C)C)c(OC)cc1I (centres undefined) | 0.3% | 0.29% | 0.44% | 6% | 1.2% | 2.8% | 1.2% | 0.66% | 0.79% | 1.2% | 7.2% | 1.1% | 7.7% | 0.23% | 1.3 | 1.9 | 5.2 | 12 | 2.6 | 4.8 | Ratio (Rattus norvegicus [25]): 4.4; Ratio (Rattus norvegicus [26]): 31; Dose (Rattus norvegicus [27]): 0.25%; Dose (Rattus norvegicus [28]): 0.52% |
| COc1cc(CC(C)N(C)C)c(OC)cc1I (centres undefined) | 0.55% | 0.28% | 0.26% | 12% | 0.89% | 1.7% | 3.4% | 1.8% | 1.1% | 0.8% | 16% | 1.1% | 3.1% | 0.11% | 5 | 2.4 | 8.1 | 15 | 9 | 4 | Dose (Rattus norvegicus [4]): 2.4%; Dose (Rattus norvegicus [5]): 0.9%; Dose (Rattus norvegicus [13]): 6.8%; Dose (Rattus norvegicus [14]): 2.4%; Ratio (Rattus norvegicus [29]): 8.4; Ratio (Rattus norvegicus [30]): 5.5; Ratio (Rattus norvegicus [25]): 5.5; Ratio (Rattus norvegicus [26]): 16; Dose (Rattus norvegicus [27]): 0.2%; Dose (Rattus norvegicus [28]): 1.1% |
| COc1cc(CC(C)N(C)C(C)C)c(OC)cc1I (centres undefined) | 0.05% | 0.24% | 0.19% | 4.6% | 0.32% | 0.38% | 0.23% | 0.12% | 0.39% | 0.34% | 10% | 0.76% | 0.53% | 0.53% | 0.09 | 0.36 | 0.6 | 0.72 | 0.24 | 0.68 | Dose (Rattus norvegicus [4]): 1.1%; Dose (Rattus norvegicus [5]): 0.38%; Dose (Rattus norvegicus [13]): 1.5%; Dose (Rattus norvegicus [14]): 0.53%; Ratio (Rattus norvegicus [29]): 0.72; Ratio (Rattus norvegicus [30]): 1.1; Ratio (Rattus norvegicus [25]): 1.6; Ratio (Rattus norvegicus [26]): 1.1; Dose (Rattus norvegicus [27]): 0.5%; Dose (Rattus norvegicus [28]): 0.1% |
| COc1cc(CC(C)NCCCN(C)C)c(OC)cc1I (centres undefined) | 0.02% | 1.6% | 1.5% | 7.7% | 0.55% | 5.4% | 0.05% | 0.03% | 1.9% | 1.8% | 11% | 0.66% | 3.8% | 0.07% | 0.3 | 21 | 7.8 | 77 | 0.3 | 17 | Dose (Rattus norvegicus [4]): 5.7%; Dose (Rattus norvegicus [5]): 2%; Dose (Rattus norvegicus [13]): 57%; Dose (Rattus norvegicus [14]): 2%; Ratio (Rattus norvegicus [29]): 29; Ratio (Rattus norvegicus [30]): 16; Ratio (Rattus norvegicus [25]): 6; Ratio (Rattus norvegicus [26]): 34; Dose (Rattus norvegicus [27]): 0.11%; Dose (Rattus norvegicus [28]): 0.04% |
| COc1cc(CC(C)NCc2ccccc2)c(OC)cc1I (centres undefined) | 0.5% | 0.34% | 0.5% | 5.4% | 0.95% | 5% | 1.1% | 0.64% | 0.77% | 1.1% | 4% | 0.72% | 8.3% | 0.2% | 2.5 | 2.5 | 4.7 | 25 | 5.3 | 9.2 | Ratio (Rattus norvegicus [25]): 6; Ratio (Rattus norvegicus [26]): 69; Dose (Rattus norvegicus [27]): 0.12%; Dose (Rattus norvegicus [28]): 0.9% |
| CCCCCCNC(C)Cc1cc(OC)c(I)cc1OC (centres undefined) | 0.57% | 0.25% | 0.36% | 9.4% | 1.6% | 4.3% | 0.63% | 0.37% | 1.5% | 2.1% | 4.6% | 0.58% | 7.5% | 0.17% | 3.4 | 2.1 | 9.4 | 25 | 2.3 | 13 | Ratio (Rattus norvegicus [25]): 5.4; Ratio (Rattus norvegicus [26]): 47; Dose (Rattus norvegicus [27]): 0.16%; Dose (Rattus norvegicus [28]): 0.97% |
| COc1cc(CC(C)NN)c(OC)cc1I (centres undefined) | 0.08% | 0.15% | 1.2% | 5% | 0.29% | 0.26% | 0.72% | 0.37% | 0.4% | 0.46% | 12% | 1.3% | 0.87% | 0.17% | 0.5 | 7.1 | 1.7 | 1.5 | 1 | 1.9 | Dose (Rattus norvegicus [4]): 1.5%; Dose (Rattus norvegicus [5]): 0.77%; Dose (Rattus norvegicus [13]): 2.2%; Dose (Rattus norvegicus [14]): 1.2%; Ratio (Rattus norvegicus [29]): 4.5; Ratio (Rattus norvegicus [30]): 3.3; Ratio (Rattus norvegicus [25]): 3.6; Ratio (Rattus norvegicus [26]): 2.4; Dose (Rattus norvegicus [27]): 0.36%; Dose (Rattus norvegicus [28]): 0.14% |
